System: MS2 coat protein
Test: apparent Kd, MS2 coat protein; higher = weaker binding; RNA-MaP array; FMN 200 µM where present
How it was run: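 The apparent Kd is the median of filtered binding-curve fits, one per cluster, to green signal normalised to red-channel RNA signal and control-cluster median Fmax. The clusters were on Illumina sequencing chips, and stalled E. coli RNA polymerase had transcribed the designs on them. Titration used SNAP-549-labelled MS2 coat protein from 0.7 or 1.5 nM, doubling to 3 µM, without and then with constant ligand, in 100 mM Tris-HCl pH 7.5, 80 mM KCl, 4 mM MgCl2, BSA, DTT, yeast tRNA and Tween-20.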

[1] = designed as: OFF switch for flavin mononucleotide, no ligand
[2] = ligand present: flavin mononucleotide, designed as: OFF switch for flavin mononucleotide
[3] = designed as: ON switch for flavin mononucleotide, no ligand
[4] = ligand present: flavin mononucleotide, designed as: ON switch for flavin mononucleotide

| Sequence | apparent Kd [1] | apparent Kd [2] | apparent Kd [3] | apparent Kd [4] |
| --- | --- | --- | --- | --- |
| GAGAAGUCAGGAUAUGCUGCUCGUCACUUGCGUGAUGAGUAGCAGAAGGGACAUGAGGAUCACCCAUGUGGAAA | 107 nM | 202 nM | – | – |
| CCAGCGUAUGUGAGGAUAUGCUGGUCCUUGGAUCAGCAGAAGGCACAUGAGGAUCACCCAUGUGGUGUCGUUGG | 303 nM | 37 nM | – | – |
| UGGUACUAGGGAGGAUAUGGGAAGAUACAUGAGGAUCACCCAUGUUAAAGAAUGCCGAGAGGCAACUAGAAGGCCCUAGUACCU | – | – | 293 nM | 16.3 nM |
| ACAUCACAUGAGGAUCACCCAUGUCAGGAUAUCGACUGAACAGCUUCGGCUGUUCAGUCGAGAAGGGACAAUUA | 66.5 nM | 131 nM | – | – |
| ACUAUACGAGGAUAUACUGACGGGCCUCAGGCAUCCAUCAGACAUGAGGAUCACCCAUGUAGAAGGCGUAUACU | 56.1 nM | 158 nM | – | – |
| AACAUGGUAUCAGGAUAUGGGUGUCACAACCACUCAGAAGGGAUACCGAUGACAUGAGGAUCACCCAUGUCGCUAUUUACCUGU | – | – | 17.2 nM | 7.98 nM |
| GUACUCAUGUAAGGAUAUGCAGCCGUUUCGGCUGCAGAAGGUACUAUAAUACAUGAGGAUCACCCAUGUCUCUCGCAUUGCGAG | – | – | 465 nM | 98.4 nM |
| AACCUAUUACAGAAGGCCAGCUACAUGAGGAUCACCCAUGUCGAGUCAUGGAGGAUAUGUAGUAAUUUACUCGCAGAUAAGUGC | – | – | 22.6 nM | 4.45 nM |
| AGAUGGUAUAUAGGAUAUCAUGUGCAAACAUGAGGAUCACCCAUGUAGAGACGUCAGUCUAAUAAUGAGAAGGAUAUACCAUCU | – | – | 37.1 nM | 9.97 nM |
| CCGUCCUGAGGAUAUCCACCCUCAUACAUGAGGAUCACCCAUGUUCACCCUUGGGUUCCCGGAGAAGGCAGUUUUC | 243 nM | 374 nM | – | – |
| CCGGGUUAUGUUAGGAUAUGUAGGCCGCAACCGGAACAGAAGGGACAUGAGGAUCACCCAUGUGAUAUUCCCGG | 23.3 nM | 30.8 nM | – | – |
| AGUUAAUAUCGAGGAUAUCCUCAUAAACAUGAGGAUCACCCAUGUAGAAUGGGAGAAGGCGAUAUUAACAGCAUGUUACAUGCA | – | – | 210 nM | 114 nM |
| CACCGUAACUGAGGAUAUCAAACAUGAGGAUCACCCAUGUAAUAAAUGAGAAUUUCGAAUGUACCUGAGAAGGCAGAAACCGGC | 38 nM | 48.3 nM | – | – |
| UCUUGACAUGAGGAUCACCCAUGUCAGGAUAUAGUAGGACAAAUAAAUAAAAGUUCUACUAGAAGGGACGUGGG | 20.4 nM | 26.7 nM | – | – |
| AGCUGCCGGUCACAUGAGGAUCACCCAUGUAACCUGCAUUCACAGGAUAUGUUGGCUCCUUGCCGGCAGAAGGGUGAAGCGCCG | – | – | 371 nM | 107 nM |
| UACAUGAGGAUCACCCAUGUUUUGUCGUGUAUGGUAUUUAUCUAGGAUAUCAAUUGUUUUAUUUAUGAGAAGGAGAAUAUUAAU | 39.3 nM | 35.8 nM | – | – |
| GUAGCAUACCGAGGAUAUUCAGGGCGUGGAUAAACAUGAGGAUCACCCAUGUGGCGAAAGCCUAGGGAGAAGGCGGAAUGCUAC | – | – | 21.5 nM | 16.3 nM |
| GUGGUUGUCGUAGGAUAUGUAGGAUAUUCCUACAUGAGGAUCACCCAUGUUCGCAUGGAAGAAGGAUAGAAGGACGAUGACCAG | – | – | 76.7 nM | 388 nM |
| GUUUUUCCUCAUGUACAUGAGGAACAUGAGGAUCACCCAUGUAGAAGGAUUUCCCUUAAAUUAAGAUAGGAUAUACAUAUAUUU | 102 nM | 59.3 nM | – | – |
| UGUAUGGACAGAGGAUAUACGUGCUAGAGAUACUAGCAAAUAAUCCUUACAUGAGGAUCACCCAUGUAGAAGGCUGUCCAUACU | 20.1 nM | 46.5 nM | – | – |
| UGAUCGAGAGAUCUUAGAUUCUGGUAGGAUAUGCAACAGUUGCGCUUUACAUGAGGAUCACCCAUGUAGAAGGACUAGAGUCUA | 5.86 nM | 6.1 nM | – | – |
| AAAAAUGGAGGAUAUACAUGAGGAUCACCCAUGUGUGGGCAUACUAUGUCGGCGUCAGGUAGAAGGCCAAAAAA | 40.8 nM | 48.9 nM | – | – |
| AAAACGAUGUGAGGAUAUCACCGCUGUGACGGCUGAGAAGGCACAUGAGGAUCACCCAUGUGCAGGCGUGUGUGGGUAAUCCAA | 186 nM | 139 nM | – | – |
| AUAGCAACAUGAGGAUCACCCAUGUAGGAUAUCGCUAUUGUAAUCAUGAAACAUGAUUACAAUAGCGAGAAGGACAUAUGCUAA | 7.84 nM | 10.2 nM | – | – |
| ACGUUUUAUGCAGGAUAUUGAAAUUUAUUACAACAAGAAGGGCAAUACAUGAGGAUCACCCAUGUCAGCAUGGUAUUAAAGUUC | 18 nM | 16.1 nM | – | – |
| AACCAGUUGGUAGGAUAUGGUGCAGUGCUCGUACCAGAAGGACCAACAUGAGGAUCACCCAUGUUGGAAAGUCAACAUUAAUGA | 6.23 nM | 16.4 nM | – | – |
| GUAUUUAGAUAAGGAUAUAAGUCUAGGACAUGAGGAUCACCCAUGUGUGUCUUAGAAGGUAUUUGGGUAAUACUGUUACAGUAA | – | – | 150 nM | 99.5 nM |
| ACAGCUGAAGGAUAUACUUGGGAAAAAAAAAAAAAAAAAAAACAUGAGGAUCACCCAUGUAGAAGGUCAGCUGA | 103 nM | 60 nM | – | – |

| Sequence | apparent Kd [1] | apparent Kd [2] | apparent Kd [3] | apparent Kd [4] |
| --- | --- | --- | --- | --- |
| AAGGUCAAGAUAGGAUAUGUUUCAUGAUAGAUAACAGAAGGAUCUAGAACAUGAGGAUCACCCAUGUGGCACAUAGAGUGGUGA | – | – | 429 nM | 441 nM |
| AAAAAGUGAGGAUAUGCACUGUCCUGUAGACGCGAGCAGUUGUAGAAGGCACAUGAGGAUCACCCAUGUUUAAA | 25.1 nM | 22.5 nM | – | – |
| GGAAUCUAGUCAGGAUAUCGGGCAAUAAUUGCACGAGAAGGGACAUGAGGAUCACCCAUGUACACCUCUGGUGAGUCUCGCAGG | 16 nM | 44.3 nM | – | – |
| CUUUUGUGAGGAUAUCAGUAGUUAAUAAAUAAAAUUACUACUGAGAAGGCACAUGAGGAUCACCCAUGUUCCUC | 37.1 nM | 211 nM | – | – |
| GGAAAACAUGAGGAUCACCCAUGUGAGGAUAUCGAUGUCCAAAAAAAAGUGCGGGACUCGAGAAGGCACUUGGU | 57.1 nM | 58.4 nM | – | – |
| CAGUUAAAAGUGAGGUCUUCGACAUGAGGAUCACCCAUGUACGAGGAUAUGUAAUAUACGGUAUAGCAGAAGGCGUAUGGGUGU | 20.9 nM | 46.9 nM | – | – |
| UUACCUCAUGAGAAGGACAUGAGGAUCACCCAUGUAGGAUAUCGUGGGAGACUGGUAUUGAAUCUUCGGAUUCAAUACCAGUCU | – | – | 375 nM | 29.7 nM |
| CGAUCGUUGCAGAAGGUUAUUUUUUUAACAAUUCUCUUAACAUGAGGAUCACCCAUGUUUUUGAUGAAGGAUAUGCAAGGGUCG | 5.76 nM | 5.5 nM | – | – |
| AAAAUCUAUUGAGGAUAUUCAUACACUACAUACGAAGAAGGCAAACAAUCAUGAGGACAUGAGGAUCACCCAUGUUGUGACCAU | – | – | 24 nM | 15.5 nM |
| CGUUCGUGAGGAUAUUGUGGAAUUGACAUGAGGAUCACCCAUGUGGCCAUUGUCGACUCGCAAGAAGGCAUAGAUU | 54.2 nM | 189 nM | – | – |
| UAGUUAUUCACAGGAUAUCGCCUCUUAUUACAUGAGGAUCACCCAUGUUUACUUAGUUACAUGUUCGAGAAGGGUGUAGCCGUU | 491 nM | 554 nM | – | – |
| CUUUUGUGAGGAUAUUAGUAGUUUAUAAUUGGUGUUAUUACUGAGAAGGCACAUGAGGAUCACCCAUGUACAAC | 47.9 nM | 181 nM | – | – |
| UUUAUGUCAGGAUAUGAUUAGAUCUACUUCGGUAGAUCUAAUCAGAAGGGACAUGAGGAUCACCCAUGUAGUUU | 111 nM | 226 nM | – | – |
| CUUUAGUGAGGAUAUCAGUAGUAAUACAAUAGUAUUACUGCUGAGAAGGCACAUGAGGAUCACCCAUGUUCCUC | 38.1 nM | 169 nM | – | – |
| GGAUAGGACUGAGGAUAUACGUGCUAGAGAUACUAGCAAAAUUUCCUCACAUGAGGAUCACCCAUGUAGAAGGCUGUCCUAUCG | 7.13 nM | 42.3 nM | – | – |
| UGAUGACCUGUACCUAGUUGGUGACAUGAGGAUCACCCAUGUCAGGAUAUCGGGUUUGAAAACAACGAGAAGGGACAACGGGCG | 12.6 nM | 13 nM | – | – |
| GUGCGGAACCUAGGAUAUCCGGCAUGGACAGGUGGUAAGUCUCCCACAUGAGGAUCACCCAUGUAGGAGAAGGAGGAUCACGGA | 6.46 nM | 6.07 nM | – | – |
| AUUUAAAUGUCAGGAUAUGUUAGUUUAUACAUAGUAGAAGGGAUAAUUAUACUCAUGUACAUGAGGAUCACCCAUGUUAAAUCA | – | – | 212 nM | 98.5 nM |
| GCGUCAGAAUUAAUUGUGACAUACAGAAGGCAAAAGUAAGGAUAAGACAUGAGGAUCACCCAUGUUGAGGAUAUGUAGAGAAUC | 10.7 nM | 8.64 nM | – | – |
| UCGUAACGAGGAUAUACAAGGGUCAGGCCCGCCUGACACACACAUGAGGAUCACCCAUGUAGAAGGUGUAGCGC | 19.4 nM | 18.4 nM | – | – |
| UUUUACGUUUCGUAGCAGUGUCAUCGAGAAGGCCCUGACAUGAGGAUCACCCAUGUUGUUACAUGGGAGGAUAUCGAUGAUAAA | – | – | 15.9 nM | 5.75 nM |
| CAGGUCUGAGGAUAUCCAUCUUCAUACAUGAGGAUCACCCAUGUUUACCUCUGGGUUUUCGGAGAAGGCAGUUUUU | 354 nM | 397 nM | – | – |
| GUCCGAAGGGAGAAGGGCUAGGAGGUCCAGCUUAUGUGUGUUGCAACAUGAGGAUCACCCAUGUAGCAGGAUAUCCCUCGUACA | 44.5 nM | 333 nM | – | – |
| CCCAGUUAGGAAGGAUAUUGUACAUGAGGAUCACCCAUGUAAUAAAUGAGGAUCACGGAUGUAUACAAGAAGGUCCGGAUAGGC | 70.4 nM | 140 nM | – | – |
| GCGACGAAAGUCGAACGAUGUAGCAGAAGGACAUGAGGAUCACCCAUGUCAGCUGUAACAGCCAUGUAGGAUAUGCUACAUCGC | 4.19 nM | 5.42 nM | – | – |
| AUAUAAUAUCAGGAUAUGACUAGCUGCGGCUAGUCAGAAGGGAUGACAUGAGGAUCACCCAUGUGAUCAUAUAU | 33.2 nM | 151 nM | – | – |
| AUUAGGUAAGGAUAUACAUGAGGAUCACCCAUGUAGGUUAACGCAACCGGGUCCGGCUGUAGAAGGUGCAACGU | 32.5 nM | 32.6 nM | – | – |

Reference: the EternaBench riboswitch data
